PLK1 inh: human PLK1 kinase inhibitors, primary screen, biochemical, TR-FRET; Serine/threonine-protein kinase PLK1 (Homo sapiens), P53350; recombinant PLK1 kinase, TR-FRET peptide phosphorylation; inhibition, % at 10 µM; 97,000 tested, 0.53% active; AID 619, 2007;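 active means inhibition of 50% or more in the single-concentration screen; inactive means inhibition below 50%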;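 further: 0% = DMSO max control and 100% = H-89 dihydrochloride min control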
Plk1 PBD FP: Plk1 polo box domain binding inhibitors, primary screen, biochemical, fluorescence polarization; Serine/threonine-protein kinase PLK1 (Homo sapiens), P53350; Plk1 PBD phosphopeptide binding; inhibition, %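 (tested at about 20 µM)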; 97,000 tested, 0.13% active; AID 693, 2007; in the data active means inhibition above about 34%, passing the limit was not always enough
Cav32 inh: Cav3.2 calcium influx blockers – cell-based, Fluo-4 calcium fluorescence, FDSS, MLSMR library, primary screen; B-score at 10 µM; Voltage-dependent T-type calcium channel subunit alpha-1H (Homo sapiens), O95180; Cav3.2-expressing cells; hits give low values; AID 449739, 2010; 100,000 tested, 4% active;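 active means single-dose well whose peak fluorescence ratio is a statistical outlier from its plate by either plate-standardised score or position-corrected B-score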
HIV Rev-RRE inh: HIV-1 Rev-RRE binding inhibitors, primary screen, biochemical, FRET, protein-RNA interaction | AID 704, 2007 | Rev peptide-RRE RNA binding | 97,000 tested, 0.79% active | P05866 | inhibition, % at 8 µM;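 active means inhibition above the screen-wide mean plus 3 SD, cut at about 35% in these data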;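 further: 0% = median DMSO wells and 100% = median Neomycin B control wells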
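Material: labelled RRE RNA duplex and labelled Rev peptide / Buffer or medium: HEPES pH 7.5 salt buffer with EDTA / Compound dosing: single point, 8 µM final nominal compound concentration / Benchmarks: DMSO low control, neomycin B high control / Timing: 5 min preincubation and 15 min binding, 25 °C / Technique: FRET fluorescence readout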
FAK blocker: FAK kinase inhibitors, primary screen, biochemical. biochemical FAK kinase activity assay. 97,000 tested, 0.84% active. AID 727, 2007. inhibition, %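 (tested at 7 µM)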; in the data active means inhibition above about 19%;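 further: 0% = DMSO and 100% = reference compound high control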
PTK2B oligo ant: antagonists of Pyk2 self-association, primary screen, Q293 cells, FERM NanoBiT luminescence, HTS | hits give low values | z-score (the deposit names both 25 µM and 10 µM) | 99,000 tested, 0.83% active | AID 1347419, 2020;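 active means Z-score of -3 or lower, scaled per plate to the spread of control and sample wells; inactive means z-score above -3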;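 further: negative z-score means lost luminescence so less FERM oligomerization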
* = called active by the depositor; . = not tested or not shown; [ ] = another dose, or the depositor's remark. In the library only some 5.8% were active in any assay of this set; here they are far more common.

SMILES	PLK1 inh	Plk1 PBD FP	Cav32 inh	HIV Rev-RRE inh	FAK blocker	PTK2B oligo ant
CN(C(=S)Nc1ccccc1F)C1(c2ccccc2Cl)CCCCC1=O (stereo unspecified)	-6.8	-7.5	0.664	-1.5	-3.1	-1.45
C=CCn1c(CSCc2ccc(Cl)cc2)nnc1SCC(=O)NCc1ccccc1	-6.8	-25.8	-6.56*	2.1	3.3	-1.08
Cc1ccc(CNC(=O)CCc2nc(-c3cccs3)no2)cc1	4.3	-6.7	-5.15*	4.0	-1.2	.
N#Cc1c2n(c3c(=O)n(Cc4ccc(Cl)cc4)cnc13)CCCCC2	1.8	19.5	.	11.4	-3.0	-3.23*
O=C(CC(c1ccccc1)c1ccccc1)OCn1nnc2ccccc2c1=O	-9.1	17.0	-4.94*	-1.9	-2.6	0.09
CC(C)(C)c1ccc(OCc2ccc(C(=O)N/N=C/c3ccc([N+](=O)[O-])cc3)o2)cc1	-10.1	-10.8	-3.77	6.3	7.3	0.6
CC1(c2nnc(-c3cccc(Cl)c3)o2)CC(c2cccnc2)=NO1 (stereo unspecified)	.	.	1	.	.	.
N#CC1=C(N)Oc2cc(O)ccc2C1c1cccs1 (stereo unspecified)	-2.9	4.0	-3.01	9.2	1.6	-1.41
COc1ccc(C(=O)Nc2oc(-c3ccccc3)c(-c3ccccc3)c2C#N)cc1	-9.0	1.9	-6.99*	3.9	2.6	-2.87
CCCNC(=O)c1onc(CSc2ccc(Cl)cc2)c1C(=O)NCCC(C)C	.	.	-3.13	.	.	.
O=C(Cc1ccccc1)NCC1COc2ccccc2O1 (stereo unspecified)	-8.2	-19.7	-1.62	-1.9	3.3	0.58
CC1=C(C#N)C2C(/C1=N/O)C2(C)C (stereo unspecified)	-10.5	-27.2	0.0142	2.6	-0.9	1.25
CCC(C)(C)NC(=O)C(c1ccc(C)cc1)N(Cc1ccco1)C(=O)CCC(=O)Nc1nccs1 (stereo unspecified)	-2.2	-10.7	-4.84*	1.7	1.3	0.97
COCC(=O)Nc1nc2n(n1)C(c1ccccc1Cl)CC(c1ccc(OC)cc1)N2 (stereo unspecified)	-14.0	13.7	-0.0203	5.4	5.2	-2.47
COc1ccc(C2C(C(=O)Nc3ccccc3)=C(C)N=C3SCC(=O)N32)cc1 (stereo unspecified)	-6.7	-27.7	-9.93*	5.7	0.8	-0.12
Cc1ccc2nc(SCCCCOc3ccccc3)[nH]c2c1	3.4	-18.1	-6.25*	14.0	-4.2	0.16
COc1ccc(CNC(=O)C2CC(=O)N(c3ccc(OCC(=O)N4C(C)CCCC4C)cc3)C2)cc1 (stereo unspecified)	-11.9	1.9	0.255	8.1	0.4	-0.84
Cc1ccc(S(=O)(=O)N2C(=O)CCC2C(=O)Nn2cnnc2)cc1 (stereo unspecified)	-3.9	12.9	0.64	8.4	1.2	1.69
O=C(Nc1cccc(Cl)c1)c1ccc2c(=O)n3c(nc2c1)CCCCC3	-8.1	1.6	-5.66*	9.7	6.0	-1.79
CC1(C)Cc2c(C#N)c(N3CCOCC3)nc(-c3ccccc3)c2CO1	-9.6	15.9	-1.48	13.1	2.4	-0.97
CCOC(=O)c1c(NC(=O)CCc2ccc(CC)o2)sc(C)c1C	-10.6	-20.5	-4.5*	2.1	1.5	0.6
COc1cccc(OCC(O)CN2CCOCC2)c1 (stereo unspecified)	-16.6	-28.4	0.336	1.4	-3.6	0.6
CCOC(=O)Cc1csc(NC(NC(=O)OCC)(C(=O)OCC)C(F)(F)F)n1 (stereo unspecified)	-2.5	-18.8	0.0178	5.7	0.1	-0.79
CCOc1cc(-c2c(C#N)c(N)nc3c2CCCC3C)ccc1O (stereo unspecified)	-2.5	2.0	-3.02	9.3	0.2	-3.07*
COc1ccc(C2CC(=O)c3cnc(NC(=O)c4ccccc4)nc3C2)c(OC)c1 (stereo unspecified)	-7.4	2.5	-3.31*	5.2	1.9	2.43
SMILES	PLK1 inh	Plk1 PBD FP	Cav32 inh	HIV Rev-RRE inh	FAK blocker	PTK2B oligo ant
CC(c1ccccc1)N1C(=O)CC(Sc2ncccc2C(=O)O)C1=O (stereo unspecified)	-18.1	-6.8	-1.2	8.7	-0.5	-0.64
O=C(Nc1cccc(F)c1)C1CCN(c2nnnn2-c2ccccc2)CC1	-10.7	-10.8	-7.55*	3.7	0.0	-0.49
O=[N+]([O-])c1ccc(N2CCC(=NOCc3ccc(Cl)cc3)CC2)cc1	-19.3	17.0	-5.71*	13.7	-1.1	0.78
COc1ccc(-c2nc(-c3ccc(C(=O)O)cc3)no2)cc1	.	.	0.771	.	.	.
O=C(NCc1ccc(Cl)cc1)c1noc2c1CCCCC2	.	.	-5.03*	.	.	0.32
CCN(CC)S(=O)(=O)c1cccc(-c2nnc(SCCCC(=O)c3ccccc3)o2)c1	6.4	-9.1	-5.3*	1.6	-9.3	-1.07
Cc1ccc(-c2nn(-c3ccccc3)cc2/C=N/NC(=O)CSc2nnc(C)n2-c2ccccc2)cc1	-2.9	-8.8	-4.47*	-6.5	-4.7	-1.57
O=C(Nc1nc(=O)n(C(=O)C2CC2)s1)c1ccccc1	3.0	-30.7	0.0307	10.0	-7.1	-0.06
CC(=O)C1=C(O)C(=O)N(CCNCCO)C1c1ccccc1 (stereo unspecified)	-7.8	-13.5	0.741	4.5	-1.6	-0.08
COCCn1c(SCc2ccc(C(=O)OC)o2)nnc1-c1c[nH]c2ccccc12	59.0*	4.4	0.349	-1.1	-6.9	.
O=[N+]([O-])c1ccc(N2N=C(c3ccco3)CC2c2ccccc2)cc1 (stereo unspecified)	-11.1	-18.6	-5.01*	75.7*[fluorescence artefact?]	0.0	-0.14
CC1CC(C)CN(S(=O)(=O)c2ccc(C(=O)Nc3nnc(-c4cccs4)o3)cc2)C1 (stereo unspecified)	-2.8	-15.0	.	2.2	2.1	-4.47*
Cc1ccc(Cl)cc1N1CCN(C(=O)C2CCN(c3nnc(-n4cccc4)s3)CC2)CC1	.	.	-8.22*	.	.	.
COc1ccc(-n2c(CCc3ccccc3)nnc2SCC(=O)NCc2ccccc2)cc1	-0.1	-13.0	-3.42	8.4	-2.6	-1.25
COc1ccc(C(=O)C(OC(=O)CNC(=O)c2ccco2)c2ccccc2)cc1 (stereo unspecified)	-9.0	7.6	-2.61	5.8	3.8	0.61
c1ccc2c(c1)ncn2CCC1CCCCC1	-10.2	-9.8	-0.761	10.7	4.9	-0.36
CCN(C(=O)COc1cc(=O)n(CC)c2ccccc12)c1cc(Cl)ccc1OC	5.1	-16.5	-5.46*	3.3	0.9	.
CCC(C)(C)n1nnnc1C(c1ccc(C)cc1)N(Cc1ccco1)Cc1cccs1 (stereo unspecified)	-6.0	-1.5	-5.77*	13.1	-1.7	-0.77
CCc1cccc(C)c1NC(=O)CN1C(=O)c2ccccc2S1(=O)=O	69.0*	-9.8	-0.121	5.5	5.6	.
Cn1cccc1Cc1nnc(SCC(=O)Nc2ccccc2F)n1-c1ccc(F)cc1	-10.4	-13.4	-2.43	2.2	1.2	.
CCOc1ccc(N(CC(=O)Nc2cccc(F)c2)S(=O)(=O)c2c(C)noc2C)cc1	2.1	-32.5	-0.46	15.6	1.4	.

Compound activity as filed in PubChem.
